Test results: ChEMBL document CHEMBL3232837, “Synthesis and evaluation of new Hsp90 inhibitors based on a 1,4,5-trisubstituted 1,2,3-triazole scaffold” (J Med Chem, 2014)
Activity calls are given as the source filed them. No cut-off for these calls is given here.

Legend:
Mus musculus [1] = test: Toxicity in CD-1 nude mouse xenografted with human A431 cells overexpressing EGFR assessed as body weight loss at 5 mg/kg, ip administered as q2d/week for 2 weeks starting 3 days after tumor injection measured on day 5 post last dose relative to vehicle-treated control; format: organism-based, A-431; design: dose 5 mg/kg, route intraperitoneal; details: in vivo
How it was run: (§1)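 Female athymic nude mice carrying s.c. xenografts, dosed i.p. (mg/10 mL/kg per administration) starting 3 days after tumor injection. BWL% = 100 − (mean BW day x/mean BW day 1 × 100), day 1 being the first treatment day. Maximum BWL% recorded. Lethal toxicity counted as deaths before the first control death.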

Mus musculus [2] = test: (§2) In vivo inhibition of HSP90 in human GTL16 cells overexpressing c-Met xenografted in CD-1 nude mouse assessed as downregulation of CDK4 protein expression at 5 mg/kg, ip administered as q2d/week for 2 weeks starting 3 days after tumor injection measured at 6 hrs post last dose by Western blot analysis; format: functional, organism-based; design: dose 5 mg/kg
How it was run: (§3)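 Nude-mouse s.c. xenografts given i.p. compound from day 3. Tumors excised 2 h (A431) or 6 h (GTL-16) after last dose and homogenized in tissue protein extraction reagent with 10 µg/ml protease inhibitor cocktail. Whole lysates analysed by Western blot with actin as loading control; two tumor samples per group shown.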

[3] = Antitumor activity against human GTL16 cells overexpressing c-Met xenografted in CD-1 nude mouse assessed as tumor growth inhibition at 5 mg/kg, ip administered as q2d/week for 2 weeks starting 3 days after tumor injection measured on day 5 post last dose relative to vehicle-treated control; format: functional; details: GTL 16, ip, route intraperitoneal, read-out: TGI
How it was run: (§4)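 Female athymic nude mice, 5-6 weeks old, inoculated s.c. in right flank with 5 × 10^6 exponentially growing tumor cells. Intraperitoneal dosing in 10 mL/kg, starting 3 days post-implant. Tumor volume = d²·D/2 from calipered shortest and longest diameters, measured biweekly. TVI% = 100 − (mean TV treated/mean TV control × 100), scored 5 days after last dose. Mann-Whitney test vs vehicle group; 8 mice per group.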

[4] = molecular target: Heat shock protein HSP 90-beta (Homo sapiens) (UniProt P08238); test: Inhibition of HSP90 in human A431 cells overexpressing EGFR assessed as downregulation of EGFR protein expression after 24 hrs by Western blot analysis; format: cell-based; details: A-431
Heat shock protein HSP 90-beta (Homo sapiens), sequence (P08238 whole entry): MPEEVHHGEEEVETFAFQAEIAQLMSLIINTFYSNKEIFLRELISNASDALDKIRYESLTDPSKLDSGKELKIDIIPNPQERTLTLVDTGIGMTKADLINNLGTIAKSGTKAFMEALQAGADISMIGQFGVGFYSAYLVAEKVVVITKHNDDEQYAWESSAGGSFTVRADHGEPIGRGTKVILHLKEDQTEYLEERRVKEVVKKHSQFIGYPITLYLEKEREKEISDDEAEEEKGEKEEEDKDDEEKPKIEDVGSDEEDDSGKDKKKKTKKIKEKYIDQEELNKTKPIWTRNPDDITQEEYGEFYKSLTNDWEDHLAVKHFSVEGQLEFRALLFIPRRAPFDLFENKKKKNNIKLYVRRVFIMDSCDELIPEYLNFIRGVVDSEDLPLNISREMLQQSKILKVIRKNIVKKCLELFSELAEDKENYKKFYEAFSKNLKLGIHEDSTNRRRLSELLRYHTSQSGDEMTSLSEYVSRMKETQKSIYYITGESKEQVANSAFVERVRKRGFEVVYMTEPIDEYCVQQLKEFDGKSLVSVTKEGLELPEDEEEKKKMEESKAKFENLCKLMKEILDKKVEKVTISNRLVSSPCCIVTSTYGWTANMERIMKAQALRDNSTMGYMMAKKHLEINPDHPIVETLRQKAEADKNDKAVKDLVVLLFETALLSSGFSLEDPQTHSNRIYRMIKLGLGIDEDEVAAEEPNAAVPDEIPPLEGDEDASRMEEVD
How it was run: (§5)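 A431 cells treated 24 h after seeding for 24 h over a concentration range; 17-DMAG 0.2 µM as reference. Cells lysed in RIPA buffer with protease and phosphatase inhibitors, protein measured by Bradford. Equal protein run on SDS-PAGE and blotted to nitrocellulose, then probed for EGFR, Cdk4, Akt, Hsp70 and actin. ECL detection; densitometry normalized to β-actin. Run at least twice.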

[5] = Metabolic stability in human plasma assessed as compound remaining at 5 uM measured at 120 mins by LC/MS analysis; format: ADME, cell-free
How it was run: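 Compound added to human plasma at 5 µM final and incubated at 37 °C for up to 120 min. Samples quenched in two volumes of chilled acetonitrile and centrifuged at 4 °C. Remaining compound quantified by LC/MS.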

NCI-H460 [6] = test: Induction of apoptosis in human NCI-H460 cells assessed as cell with hypodiploid DNA content at 2 times IC50 after 24 to 72 hrs by propidium iodide staining-based FACS flow cytometric analysis; format: functional
[7] = molecular target: Heat shock protein HSP 90-alpha (Homo sapiens, UniProt P07900); test: Displacement of GM-FITC from full-length recombinant human Hsp90-alpha after 4 hrs by fluorescence polarization assay
Mus musculus [8] = test: In vivo inhibition of HSP90 in human A431 cells overexpressing EGFR xenografted in CD-1 nude mouse assessed as downregulation of AKT protein expression at 5 mg/kg, ip administered as q2d/week for 2 weeks starting 3 days after tumor injection measured at 2 hrs post last dose by Western blot analysis; format: functional, organism-based; design: dose 5 mg/kg; details: A-431; how it was run: as §3
Mus musculus [9] = test: In vivo inhibition of HSP90 in human A431 cells overexpressing EGFR xenografted in CD-1 nude mouse assessed as induction of HSP70 protein expression at 5 mg/kg, ip administered as q2d/week for 2 weeks starting 3 days after tumor injection measured at 2 hrs post last dose by Western blot analysis; format: functional, organism-based; design: dose 5 mg/kg; details: A-431; how it was run: as §3
Mus musculus [10] = test: Toxicity in CD-1 nude mouse xenografted with human GTL16 cells overexpressing c-Met assessed as body weight loss at 5 mg/kg, ip administered as q2d/week for 2 weeks starting 3 days after tumor injection measured on day 5 post last dose relative to vehicle-treated control; format: organism-based; design: dose 5 mg/kg, route intraperitoneal; details: in vivo; how it was run: as §1
Mus musculus [11] = test: as §2, with “AKT” for “CDK4”; format: functional, organism-based; design: dose 5 mg/kg; how it was run: as §3
Mus musculus [12] = test: In vivo inhibition of HSP90 in human A431 cells overexpressing EGFR xenografted in CD-1 nude mouse assessed as downregulation of EGFR protein expression at 5 mg/kg, ip administered as q2d/week for 2 weeks starting 3 days after tumor injection measured at 2 hrs post last dose by Western blot analysis; format: functional, organism-based; design: dose 5 mg/kg; details: A-431; how it was run: as §3
NCI-H460 [13] = test: Cytotoxicity against human NCI-H460 cells assessed as growth inhibition after 72 hrs by SRB assay; format: functional, cell-based; details: NCI-H460, 72 h
How it was run: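 NCI-H460 cells grown in RPMI-1640 with 10% heat-inactivated FBS, seeded at about 10% confluence and allowed 24 h recovery. Exposed to graded drug concentrations or solvent for 72 h. Surviving fraction measured by sulforhodamine B. IC50 is the concentration giving a 50% drop in cell number vs vehicle, from dose-response curve fitting; mean of n=4 with SD.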

A-431 = test: Antitumor activity against human A431 cells overexpressing EGFR xenografted in CD-1 nude mouse assessed as tumor growth inhibition at 5 mg/kg, ip administered as q2d/week for 2 weeks starting 3 days after tumor injection measured on day 5 post last dose relative to vehicle-treated control; format: functional; details: A-431, ip, route intraperitoneal, read-out: TGI; how it was run: as §4
Mus musculus [14] = test: Toxicity in CD-1 nude mouse xenografted with human GTL16 cells overexpressing c-Met assessed as mortality at 5 mg/kg, ip administered as q2d/week for 2 weeks starting 3 days after tumor injection measured on day 5 post last dose relative to vehicle-treated control; format: organism-based; design: dose 5 mg/kg, route intraperitoneal; details: in vivo
How it was run: (§6)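 S.c. right-flank xenografts, 5 × 10^6 cells, in female athymic nude mice 5-6 weeks old. Intraperitoneal dosing in 10 mL/kg from day 3 post-implant. Lethal toxicity counted as deaths in treated mice occurring before the first control mouse died, reported as dead/treated (8 per group). Body weight loss was also tracked from the first treatment day.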

NCI-H460 [15] = test: Cell cycle arrest in human NCI-H460 cells assessed as accumulation at G2/M phase at 2 times IC50 after 24 to 72 hrs by propidium iodide staining-based FACS flow cytometric analysis; format: functional
[16] = molecular target: Heat shock protein HSP 90-beta (Homo sapiens) (UniProt P08238); test: Inhibition of HSP90 in human A431 cells overexpressing EGFR assessed as induction of HSP70 protein expression after 24 hrs by Western blot analysis; format: cell-based; details: A-431; how it was run: as §5
Mus musculus [17] = test: Toxicity in CD-1 nude mouse xenografted with human A431 cells overexpressing EGFR assessed as mortality at 5 mg/kg, ip administered as q2d/week for 2 weeks starting 3 days after tumor injection measured on day 5 post last dose relative to vehicle-treated control; format: organism-based, A-431; design: dose 5 mg/kg, route intraperitoneal; details: in vivo; how it was run: as §6
[18] = molecular target: Heat shock protein HSP 90-beta (Homo sapiens) (UniProt P08238); test: Inhibition of HSP90 in human A431 cells overexpressing EGFR assessed as downregulation of AKT protein expression after 24 hrs by Western blot analysis; format: cell-based; details: A-431; how it was run: as §5
[19] = molecular target: Heat shock protein HSP 90-beta (Homo sapiens) (UniProt P08238); test: Inhibition of HSP90 in human A431 cells overexpressing EGFR assessed as downregulation of CDK4 protein expression after 24 hrs by Western blot analysis; format: cell-based; details: A-431; how it was run: as §5
Mus musculus [20] = test: In vivo inhibition of HSP90 in human GTL16 cells overexpressing c-Met xenografted in CD-1 nude mouse assessed as induction of HSP70 protein expression at 5 mg/kg, ip administered as q2d/week for 2 weeks starting 3 days after tumor injection measured at 6 hrs post last dose by Western blot analysis; format: functional, organism-based; design: dose 5 mg/kg; how it was run: as §3
Mus musculus [21] = test: In vivo inhibition of HSP90 in human A431 cells overexpressing EGFR xenografted in CD-1 nude mouse assessed as downregulation of CDK4 protein expression at 5 mg/kg, ip administered as q2d/week for 2 weeks starting 3 days after tumor injection measured at 2 hrs post last dose by Western blot analysis; format: functional, organism-based; design: dose 5 mg/kg; details: A-431; how it was run: as §3
Mus musculus [22] = test: as §2, with “c-Met” for “CDK4”; format: functional, organism-based; design: dose 5 mg/kg; how it was run: as §3

In the case of `CCNC(=O)c1nnn(-c2cc(C(C)C)c(O)cc2O)c1-c1ccc(CN2CCOCC2)cc1`, the Imax (Mus musculus [1]) is reported as 1%, the inhibition (Mus musculus [2]) is reported as “Active” and the inhibition in vivo at 5 mg/kg [3] is reported as 42%. The inhibition [4] was “Dose-dependent effect”, the remaining at 2 h, 5 µM [5] was 65% and the Activity (NCI-H460 [6]) was “Active”. The IC50 [7] was under 5 nM, the inhibition (Mus musculus [8]) was “Active” and the inhibition (Mus musculus [9]) was “Active”. For the same compound, the Imax (Mus musculus [10]) was 17%, the inhibition (Mus musculus [11]) was “Active” and the inhibition (Mus musculus [12]) was “Active”. For the same compound, the IC50 (NCI-H460 [13]) was 4 nM, the inhibition in vivo at 5 mg/kg (A-431) was 49% and the Activity (Mus musculus [14]) was “Non-toxic”. For the same compound, the Activity (NCI-H460 [15]) was “Active”, the inhibition [16] was “Dose-dependent effect” and the Activity (Mus musculus [17]) was “Non-toxic”. For the same compound, the inhibition [18] was “Dose-dependent effect”, the inhibition [19] was “Dose-dependent effect” and the inhibition (Mus musculus [20]) was “Active”. The inhibition (Mus musculus [21]) was “Active” and the inhibition (Mus musculus [22]) was “Active”.
